Most compounds without a hit are left out; they make up all but 1.5% or so of the library.
FLuc inhib CS: inhibits firefly luciferase, flagging false hits in luciferase inhibition screens; P08659; ATPLite firefly luciferase biochemical luminescence, 10 min; AID 1006; 200,000 tested, 1.5% active; inhibition, % at 10 µM;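 active = inhibition above about 50% when tested at 10 µM, limit read from the data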
Target sequence (P08659 whole entry, looked up): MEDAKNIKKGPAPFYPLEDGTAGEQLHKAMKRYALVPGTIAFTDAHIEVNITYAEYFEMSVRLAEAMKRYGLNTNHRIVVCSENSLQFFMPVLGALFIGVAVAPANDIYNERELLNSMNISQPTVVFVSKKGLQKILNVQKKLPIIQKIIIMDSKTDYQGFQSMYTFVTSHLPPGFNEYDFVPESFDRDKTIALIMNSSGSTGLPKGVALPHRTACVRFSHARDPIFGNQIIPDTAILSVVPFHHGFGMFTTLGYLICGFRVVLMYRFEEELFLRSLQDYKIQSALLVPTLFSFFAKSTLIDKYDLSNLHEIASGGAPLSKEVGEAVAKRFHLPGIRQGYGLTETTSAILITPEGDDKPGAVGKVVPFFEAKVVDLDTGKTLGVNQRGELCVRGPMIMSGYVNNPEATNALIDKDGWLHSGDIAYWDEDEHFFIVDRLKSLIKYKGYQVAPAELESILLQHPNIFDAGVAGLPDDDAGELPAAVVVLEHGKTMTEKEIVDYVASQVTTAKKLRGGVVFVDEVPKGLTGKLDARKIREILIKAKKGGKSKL
TRAIL sens C8: sensitizes caspase-8 expressing cells to TRAIL | inhibition (viability loss, TRAIL sensitization), % at 10 µM | NB7+C8 cells + TRAIL, ATPlite viability luminescence | 360,000 tested, 1% active | AID 624354;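 active = compounds causing at least 50% loss of cell viability in the single-dose screen, relative to plate controls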
PPC-1+TRAIL kill: kills PPC-1 cancer cells in the presence of TRAIL. cell killing (% activity), % at 4 µM or 5 µM. PPC-1 cells + TRAIL, ATPLite viability luminescence. 220,000 tested, 0.41% active. AID 1443;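 active = cell killing above 50% in the first pass at 4 µM, then a duplicate retest at 5 µM averaging 50% or more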;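 note: plate controls were cells with TRAIL plus DMSO for no effect and medium-only wells lacking cells for full effect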
FLuc stim CS: firefly luciferase counter-screen for stimulation assays | P08659 | ATPlite luciferase biochemical, luminescence, 10 min; 0 = ATP-free wells, 1 = DMSO control | activation factor at 10 µM | 200,000 tested, under 10 active;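 active = luciferase activation factor, scaled between plate controls, of at least 2 with compound at 10 µM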
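assay system = Luciferase/luciferin detection reagent, cell-free biochemical luciferase assay | also added = ATP substrate | times = 10 min post-reagent at room temperature | measured by = luminescence from luciferase reaction | measure = luciferase activation, seen as luminescence increase over controls | benchmarks = low control with PBS replacing ATP, high control enzyme plus ATP without compound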
The depositor's hits bear a star.

What do the screens show for `Cc1[nH]n(-c2ccccc2)c(=O)c1/C=N/NC(=O)c1ccccc1F`?
TRAIL sens C8: 21.3

What do the screens show for `C=CCn1c(C)cc(C(=O)COC(=O)c2ccc(N)c([N+](=O)[O-])c2)c1C`?
FLuc inhib CS: 13.4; TRAIL sens C8: 9.1; PPC-1+TRAIL kill: 13.2; FLuc stim CS: 0.9

How did O=C(Nc1ccc2c(c1)OCCO2)C1c2ccccc2OCC(=O)N1CCc1c[nH]c2ccccc12 (stereo unspecified) do in these assays?
TRAIL sens C8: -6.9

What do the screens show for `COc1ncccc1-c1nnn(-c2ccc(C)cc2)n1`?
FLuc inhib CS: 66.0*; TRAIL sens C8: 38.1; PPC-1+TRAIL kill: 24.1; FLuc stim CS: 0.3

Results for CCc1ccc(-c2cn3c(n2)SCC3)cc1 ?
FLuc inhib CS: 64.1*; TRAIL sens C8: 28.8; PPC-1+TRAIL kill: 31.0; FLuc stim CS: 0.4

What do the screens show for `CC(C)n1c(/N=C/c2c[nH]c3ccccc23)nc2ccccc21`?
FLuc inhib CS: 32.7; TRAIL sens C8: 1.3; PPC-1+TRAIL kill: -16.8; FLuc stim CS: 0.7

What do the screens show for `C[n+]1c(/C=C/c2ccc(O)cc2)ccc2ccccc21`?
TRAIL sens C8: 4.3

Results for O=C(CSc1nnc(-c2ccc(O)cc2)o1)Nc1ccccc1 ?
TRAIL sens C8: 18.2

How did O=C1NC(c2ccc3c(c2)OCO3)Nc2ccccc21 (stereo unspecified) do in these assays?
FLuc inhib CS: -5.8; TRAIL sens C8: 26.5; PPC-1+TRAIL kill: 70.9*; FLuc stim CS: 1.1

Results for O=C(CSc1nnc(NC(=O)c2cccc(F)c2)s1)NCc1ccco1 ?
TRAIL sens C8: 24.0

Results for CCCCn1c(N)c(N(CCOC)C(=O)c2ccco2)c(=O)[nH]c1=O ?
TRAIL sens C8: 4.4

How did COc1ccccc1C=NN=C(N)C(N)=NN=Cc1ccccc1OC do in these assays?
TRAIL sens C8: -0.2

Results for CN(Cc1ccccc1)C(=O)c1csc([C@@H]2O[C@H](CO)[C@H](O)[C@H](O)[C@H]2O)n1 ?
TRAIL sens C8: 1.4

How did CC(=O)C1CCC2C3CC=C4CC(SC(=N)N)CCC4(C)C3CCC12C (stereo unspecified) do in these assays?
TRAIL sens C8: 35.6

Results for Cc1cccc(NC(=O)CN(CC2CCCO2)C(=O)c2oc3ccccc3c2C)c1C (stereo unspecified) ?
TRAIL sens C8: -4.7

What do the screens show for `O=C1C(=Cc2ccc(Cl)cc2)Cc2ccccc21`?
TRAIL sens C8: 15.8

Results for Cc1ccc(-c2nc3ncccn3c2Nc2ccc3c(c2)OCCO3)cc1 ?
FLuc inhib CS: -8.7; TRAIL sens C8: -9.5; PPC-1+TRAIL kill: 19.5; FLuc stim CS: 1.1

What do the screens show for `O=C1c2ccccc2C(=O)c2c1oc(C(F)(F)F)c2C(=O)c1ccccc1`?
FLuc inhib CS: 2.8; TRAIL sens C8: 96.1*; PPC-1+TRAIL kill: 20.1; FLuc stim CS: 1

Results for CCOC(=O)c1sc2nc(-c3cccnc3)ccc2c1N ?
FLuc inhib CS: 77.0*; TRAIL sens C8: 58.5*; PPC-1+TRAIL kill: 41.7; FLuc stim CS: 0.2

What do the screens show for `Cn1c(NCc2cccnc2)nc2cc(-c3cccc(C(=O)NCCO)c3)sc2c1=O`?
TRAIL sens C8: -19.4

What do the screens show for `Cc1ccnc(NC(=O)c2oc3ccccc3c2C)c1`?
TRAIL sens C8: 65.7*

How did COc1cccc(C=Nc2cc(C)cc(C)c2)c1O do in these assays?
FLuc inhib CS: -3.9; TRAIL sens C8: 1.7; PPC-1+TRAIL kill: 26.7; FLuc stim CS: 1

How did C(=N\Nc1nc2ccccc2[nH]1)/C1CCCCC1 do in these assays?
FLuc inhib CS: 74.0*; TRAIL sens C8: 9.0; PPC-1+TRAIL kill: 20.5; FLuc stim CS: 0.3

What do the screens show for `CSc1cc(-c2ccc(Cl)cc2)n(Cc2ccccc2)c(=O)c1C#N`?
FLuc inhib CS: -8.8; TRAIL sens C8: 75.0*; PPC-1+TRAIL kill: 14.8; FLuc stim CS: 1.1

What do the screens show for `Cn1cccc1/C=N/n1c(-c2ccc(C(C)(C)C)cc2)n[nH]c1=S`?
FLuc inhib CS: 7.0; TRAIL sens C8: 53.8*; PPC-1+TRAIL kill: 23.7; FLuc stim CS: 0.9

How did O=C(/C=C/c1ccco1)N1CCc2ccccc21 do in these assays?
FLuc inhib CS: 82.3*; TRAIL sens C8: 49.8; PPC-1+TRAIL kill: 36.5; FLuc stim CS: 0.2

How did C/C(=N/NC(=O)c1cc(C(C)C)[nH]n1)c1cccs1 do in these assays?
FLuc inhib CS: 70.3*; TRAIL sens C8: 24.7; PPC-1+TRAIL kill: 23.5; FLuc stim CS: 0.3

How did COc1ccccc1N1CC=C(c2cccc([N+](=O)[O-])c2)NC1=O do in these assays?
TRAIL sens C8: 2.4; PPC-1+TRAIL kill: 1.5

Results for COc1ccc(S(=O)(=O)Nc2c(C)n(C)n(-c3ccccc3)c2=O)cc1Br ?
TRAIL sens C8: -20.1

Results for O=[N+]([O-])c1cc(S(=O)(=O)N2CCCC2)ccc1O ?
FLuc inhib CS: -5.8; TRAIL sens C8: -3.3; PPC-1+TRAIL kill: 8.9; FLuc stim CS: 1.1

Results for NC1=NN=C(c2ccc3c(c2)OCCO3)CS1 ?
FLuc inhib CS: 78.8*; TRAIL sens C8: 47.2; PPC-1+TRAIL kill: 22.9; FLuc stim CS: 0.2

How did COc1ccc(C2C(C(=O)N3CCN(c4ccccc4)CC3)c3ccccc3C(=O)N2C)cc1OC (stereo unspecified) do in these assays?
FLuc inhib CS: 0.3; TRAIL sens C8: 68.0*; PPC-1+TRAIL kill: 20.7; FLuc stim CS: 1

How did Cc1nnc(NC(=O)c2ccc(S(=O)(=O)C(F)F)cc2)s1 do in these assays?
TRAIL sens C8: 50.4*; PPC-1+TRAIL kill: 25.7

What do the screens show for `Cc1c(C(=O)N2CCN(CCc3ccccn3)CC2)oc2ccc(Cl)cc12`?
TRAIL sens C8: -0.8

Results for Cc1ccc(NC(=O)CSc2nc3ccc(Nc4nc(N5CCOCC5)nc(N5CCOCC5)n4)cc3s2)cc1 ?
TRAIL sens C8: 55.2*

How did Clc1ncnc2c1oc1ccccc12 do in these assays?
FLuc inhib CS: -5.3; TRAIL sens C8: 64.6*; PPC-1+TRAIL kill: 11.3; FLuc stim CS: 1.1

What do the screens show for `Clc1ccc(-c2nnc(-c3ccccc3)o2)c(Cl)c1`?
FLuc inhib CS: 86.0*; TRAIL sens C8: 69.6*; PPC-1+TRAIL kill: 50.0; FLuc stim CS: 0.1

How did COc1ccc(N(C(C)C(=O)NN=C2CCCCCCC2)S(C)(=O)=O)cc1 (stereo unspecified) do in these assays?
FLuc inhib CS: -6.6; TRAIL sens C8: 6.9; PPC-1+TRAIL kill: 7.8; FLuc stim CS: 1.1

How did O=C(NC(=O)c1c(F)cccc1F)Nc1cccc(Oc2ncc(Cl)cn2)c1 do in these assays?
TRAIL sens C8: 24.6

Results for O=C(Nc1ccc2c(c1)OCCO2)c1ccc(Cl)cc1 ?
TRAIL sens C8: 59.0*

What do the screens show for `COc1ccc2cc(C#N)c(SCC(=O)N3CCCC3)nc2c1`?
FLuc inhib CS: -6.8; TRAIL sens C8: 8.4; PPC-1+TRAIL kill: 14.0; FLuc stim CS: 1.1

What do the screens show for `CCC(=O)c1ccc(/C=C/c2nc3ccccc3n2C)o1`?
FLuc inhib CS: 78.9*; TRAIL sens C8: 50.6*; PPC-1+TRAIL kill: 7.5; FLuc stim CS: 0.2

How did O=Nc1c(-c2c(O)[nH]c3cc(Br)ccc23)[nH]c2ccccc12 do in these assays?
TRAIL sens C8: 83.5*

Results for O=C(CC1CCCC1)Nc1nc2ccccc2[nH]1 ?
FLuc inhib CS: 20.7; TRAIL sens C8: 50.6*; PPC-1+TRAIL kill: 2.7; FLuc stim CS: 0.8

Assay outcomes (PubChem BioAssay)
